We go through 1 molecule from PMC4111568 (Bioorganic & medicinal chemistry, 2011).

This experiment concerns CWR22rv-1 cells. The experiment in a line: Cell death of CWR22rv-1 prostate cancer cells. In kind it is cell-based, human. Particulars: 25 μM, after 24 h. An outline of the steps: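 CWR22Rv1 cells were seeded at 300,000 cells/well in RPMI 1640 with 10% FBS, 2.5 mM L-glutamine and penicillin-streptomycin at 37 °C, 5% CO2, then serum-starved overnight. Test compound (DMSO stock, diluted in serum-free RPMI) was applied in triplicate for 24–72 h. Cells were trypsinised, fixed in 70% ethanol, treated with RNase (5 μg/mL), stained with propidium iodide (50 μg/mL), and DNA content/cell-cycle fractions were measured by flow cytometry.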

As to `CCCCCCCC(O)(C(N)=O)c1cccc(Cl)c1` (racemic) [(±)-1, 2-(3-chlorophenyl)-2-hydroxynonanamide], the cell death result was “marginal effects”.
